Results as given in ChEMBL document CHEMBL1212860, “Further optimization of novel pyrrole 3-carboxamides for targeting serotonin 5-HT(2A), 5-HT(2C), and the serotonin transporter as a potential antidepressant” (Bioorg Med Chem, 2010).
pIC50: −log10 of the molar value.

The compounds below were run on Mus musculus (assay: Locomotor activity in mouse assessed as distance traveled by animal in horizontal locomotion at 25 mg/kg, po after 60 mins measured for 30 mins by spontaneous locomotor activity).
Format: functional
Summary of the method: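 Mice were dosed orally at 25 mg/kg and acclimated to the chamber for 10 min. Horizontal distance travelled (cm) was then recorded over 30 min by automated video tracking. Testing ran between 09:00 and 17:00 h. Mean ± SEM of 6–7 mice.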

Row | Compound | Activity [cm]
1 | Cc1c(Cl)cccc1N1CCN(CCNC(=O)c2cc(-c3ccccc3)n(C)c2C)CC1 | 7100
2 | Cc1c(Cl)cccc1N1CCN(CCNC(=O)c2cc(C(C)(C)C)n(C)c2C)CC1 | 6217

These compounds were tested against Sodium-dependent serotonin transporter (Homo sapiens, UniProt P31645) (assay: Displacement of [3H]imipramine from human SERT expressed in HEK293 cells).
Sequence of Sodium-dependent serotonin transporter (P31645 whole entry): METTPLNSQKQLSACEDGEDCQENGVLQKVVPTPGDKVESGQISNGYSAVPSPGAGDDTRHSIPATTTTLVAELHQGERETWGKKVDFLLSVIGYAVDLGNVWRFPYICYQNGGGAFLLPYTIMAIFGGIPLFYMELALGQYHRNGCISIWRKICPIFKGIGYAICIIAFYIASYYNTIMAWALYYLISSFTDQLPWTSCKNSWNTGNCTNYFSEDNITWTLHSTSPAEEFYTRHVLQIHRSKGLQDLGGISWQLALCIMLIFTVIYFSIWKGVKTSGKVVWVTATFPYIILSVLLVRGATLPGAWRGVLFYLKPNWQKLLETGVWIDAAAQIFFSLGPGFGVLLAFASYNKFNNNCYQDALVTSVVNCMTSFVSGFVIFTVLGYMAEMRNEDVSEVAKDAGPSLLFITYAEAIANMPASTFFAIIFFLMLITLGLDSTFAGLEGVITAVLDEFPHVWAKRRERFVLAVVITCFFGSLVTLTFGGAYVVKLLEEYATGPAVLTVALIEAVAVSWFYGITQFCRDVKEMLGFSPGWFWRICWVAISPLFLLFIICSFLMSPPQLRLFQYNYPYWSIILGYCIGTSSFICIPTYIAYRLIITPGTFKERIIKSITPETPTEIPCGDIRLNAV
Format: cell-based
Summary of the method: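 Membranes from 293 cells expressing SERT were incubated with 2 nM [3H]imipramine in 50 mM Tris-HCl pH 7.4 with 120 mM NaCl and 5 mM KCl for 30 min at 27 °C. Filtered through glass fibre presoaked in 0.5% PEI, then washed with ice-cold 50 mM Tris-HCl pH 7.4 containing 0.9% NaCl.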

Row | Compound | pIC50
3 | Cc1cccc(N2CCN(CCNC(=O)c3cc(C(C)(C)C)n(C)c3C)CC2)c1C | 6.04
4 | Cc1c(Cl)cccc1N1CCN(CCNC(=O)c2cc(-c3ccccc3)n(C)c2C)CC1 | 7.19
5 | Cc1c(C(=O)NCCN2CCN(c3cccc(Cl)c3Cl)CC2)c(C)n(C)c1-c1ccccc1 | 7.11
6 | CCCn1c(-c2ccccc2)cc(C(=O)N(C)CCCN2CCN(c3cccc(C)c3C)CC2)c1C | 6.79
7 | Cc1c(C(=O)NCCCN2CCN(c3ccccc3Br)CC2)cc(-c2ccccc2)n1C | 6.65
8 | CCn1c(-c2ccc(Cl)cc2)cc(C(=O)NCCCN2CCN(c3cccc(Cl)c3Cl)CC2)c1C | 6.20
9 | Cc1c(Cl)cccc1N1CCN(CCNC(=O)c2cc(C(C)(C)C)n(C)c2C)CC1 | 6.50
10 | CCCn1c(-c2ccccc2)cc(C(=O)NCCCN2CCN(c3ccc(Cl)c(Cl)c3)CC2)c1C | 6.55
11 | CCCn1c(-c2ccccc2)cc(C(=O)NCCCN2CCN(c3cccc4cccnc34)CC2)c1C | 7.09

More lines, now with the values ahead:

Row | pIC50 | Compound
12 | < 5.00 | Cc1c(C(=O)NCCCN2CCN(c3ccncc3)CC2)cc(-c2ccccc2)n1C
13 | 6.42 | CCCn1c(-c2ccccc2)cc(C(=O)NCCCN2CCN(c3cccc(C(F)(F)F)c3)CC2)c1C
14 | 6.52 | Cc1ccc2cccc(N3CCN(CCCNC(=O)c4cc(-c5ccccc5)n(C)c4C)CC3)c2n1
15 | 6.65 | CCCn1c(-c2ccccc2)cc(C(=O)NCCCN2CCN(c3cccc(Br)c3)CC2)c1C
16 | 8.15 | Cc1c(C(=O)NCCCN2CCN(c3cccc(Cl)c3Cl)CC2)cc(-c2cccnc2)n1C
17 | 6.60 | Cc1cccc(N2CCN(CCCNC(=O)c3cc(C(C)(C)C)n(C)c3C)CC2)c1C
18 | 6.49 | CCCn1c(-c2ccccc2)cc(C(=O)NCCCN2CCN(c3cccc(OC)c3)CC2)c1C
19 | 7.35 | Cc1c(C(=O)NCCN2CCN(c3cccc(Cl)c3Cl)CC2)cc(C(C)(C)C)n1C
20 | 7.66 | Cc1c(C(=O)NCCCN2CCN(c3cccc4cccnc34)CC2)cc(-c2ccccc2)n1C
21 | 6.07 | CCCn1c(-c2ccccc2)cc(C(=O)NCCCN2CCN(c3cc(F)ccc3F)CC2)c1C

Each compound was assayed against 5-hydroxytryptamine receptor 2A (Homo sapiens, UniProt P28223) (assay: Displacement of [3H]ketanserin from human recombinant 5HT2A expressed in CHOK1 cells).
Sequence of 5-hydroxytryptamine receptor 2A (P28223 whole entry): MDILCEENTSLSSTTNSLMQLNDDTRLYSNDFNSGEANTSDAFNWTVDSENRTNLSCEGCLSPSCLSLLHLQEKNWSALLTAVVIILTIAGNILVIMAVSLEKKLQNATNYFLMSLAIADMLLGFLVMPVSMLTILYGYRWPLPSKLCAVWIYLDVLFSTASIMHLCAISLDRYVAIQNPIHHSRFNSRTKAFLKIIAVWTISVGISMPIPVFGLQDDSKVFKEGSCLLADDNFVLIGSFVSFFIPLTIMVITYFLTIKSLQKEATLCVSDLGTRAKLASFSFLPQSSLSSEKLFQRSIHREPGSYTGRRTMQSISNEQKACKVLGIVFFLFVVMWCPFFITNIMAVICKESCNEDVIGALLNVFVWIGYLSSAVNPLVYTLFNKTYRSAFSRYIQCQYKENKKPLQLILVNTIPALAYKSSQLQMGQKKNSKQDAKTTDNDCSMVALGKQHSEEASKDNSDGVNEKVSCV
Format: cell-based, CHO-K1
Summary of the method: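 Human recombinant 5-HT2A membranes from CHO-K1 cells were incubated with 1 nM [3H]ketanserin, with mianserin defining nonspecific binding. Incubation was 60 min at 27 °C in 50 mM Tris-HCl pH 7.4 with 4 mM CaCl2 and 0.1% ascorbic acid. Filtered on glass fibre presoaked in 0.5% PEI, washed, and counted. IC50 by nonlinear regression from 7–8 concentrations in duplicate.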

Row | Compound | pIC50
22 | Cc1cccc(N2CCN(CCNC(=O)c3cc(C(C)(C)C)n(C)c3C)CC2)c1C | 7.44
23 | Cc1c(C(=O)NCCN2CCN(c3cccc(Cl)c3Cl)CC2)c(C)n(C)c1-c1ccccc1 | 7.48
24 | CCCn1c(-c2ccccc2)cc(C(=O)N(C)CCCN2CCN(c3cccc(C)c3C)CC2)c1C | 7.77
25 | Cc1c(C(=O)NCCCN2CCN(c3ccccc3Br)CC2)cc(-c2ccccc2)n1C | 6.66
26 | CCn1c(-c2ccc(Cl)cc2)cc(C(=O)NCCCN2CCN(c3cccc(Cl)c3Cl)CC2)c1C | 6.82
27 | Cc1c(Cl)cccc1N1CCN(CCNC(=O)c2cc(C(C)(C)C)n(C)c2C)CC1 | 7.27
28 | CCCn1c(-c2ccccc2)cc(C(=O)NCCCN2CCN(c3ccc(Cl)c(Cl)c3)CC2)c1C | 7.27
29 | CCCn1c(-c2ccccc2)cc(C(=O)NCCCN2CCN(c3cccc4cccnc34)CC2)c1C | 6.68

Other lines, results leading:

Row | pIC50 | Compound
30 | 5.34 | Cc1c(C(=O)NCCCN2CCN(c3ccncc3)CC2)cc(-c2ccccc2)n1C
31 | 6.39 | CCCn1c(-c2ccccc2)cc(C(=O)NCCCN2CCN(c3cccc(C(F)(F)F)c3)CC2)c1C
32 | 6.08 | Cc1ccc2cccc(N3CCN(CCCNC(=O)c4cc(-c5ccccc5)n(C)c4C)CC3)c2n1
33 | 6.66 | CCCn1c(-c2ccccc2)cc(C(=O)NCCCN2CCN(c3cccc(Br)c3)CC2)c1C
34 | 6.68 | Cc1c(C(=O)NCCCN2CCN(c3cccc(Cl)c3Cl)CC2)cc(-c2cccnc2)n1C
35 | 6.41 | Cc1cccc(N2CCN(CCCNC(=O)c3cc(C(C)(C)C)n(C)c3C)CC2)c1C
36 | 6.82 | CCCn1c(-c2ccccc2)cc(C(=O)NCCCN2CCN(c3cccc(OC)c3)CC2)c1C
37 | 7.30 | Cc1c(C(=O)NCCN2CCN(c3cccc(Cl)c3Cl)CC2)cc(C(C)(C)C)n1C
38 | 6.45 | Cc1c(C(=O)NCCCN2CCN(c3cccc4cccnc34)CC2)cc(-c2ccccc2)n1C
39 | 6.87 | CCCn1c(-c2ccccc2)cc(C(=O)NCCCN2CCN(c3cc(F)ccc3F)CC2)c1C

The compounds below were run against Voltage-gated inwardly rectifying potassium channel KCNH2 (Homo sapiens, UniProt Q12809) (assay: Inhibition of human recombinant ERG channel expressed in HEK293 cells).
Sequence of Voltage-gated inwardly rectifying potassium channel KCNH2 (Q12809 whole entry): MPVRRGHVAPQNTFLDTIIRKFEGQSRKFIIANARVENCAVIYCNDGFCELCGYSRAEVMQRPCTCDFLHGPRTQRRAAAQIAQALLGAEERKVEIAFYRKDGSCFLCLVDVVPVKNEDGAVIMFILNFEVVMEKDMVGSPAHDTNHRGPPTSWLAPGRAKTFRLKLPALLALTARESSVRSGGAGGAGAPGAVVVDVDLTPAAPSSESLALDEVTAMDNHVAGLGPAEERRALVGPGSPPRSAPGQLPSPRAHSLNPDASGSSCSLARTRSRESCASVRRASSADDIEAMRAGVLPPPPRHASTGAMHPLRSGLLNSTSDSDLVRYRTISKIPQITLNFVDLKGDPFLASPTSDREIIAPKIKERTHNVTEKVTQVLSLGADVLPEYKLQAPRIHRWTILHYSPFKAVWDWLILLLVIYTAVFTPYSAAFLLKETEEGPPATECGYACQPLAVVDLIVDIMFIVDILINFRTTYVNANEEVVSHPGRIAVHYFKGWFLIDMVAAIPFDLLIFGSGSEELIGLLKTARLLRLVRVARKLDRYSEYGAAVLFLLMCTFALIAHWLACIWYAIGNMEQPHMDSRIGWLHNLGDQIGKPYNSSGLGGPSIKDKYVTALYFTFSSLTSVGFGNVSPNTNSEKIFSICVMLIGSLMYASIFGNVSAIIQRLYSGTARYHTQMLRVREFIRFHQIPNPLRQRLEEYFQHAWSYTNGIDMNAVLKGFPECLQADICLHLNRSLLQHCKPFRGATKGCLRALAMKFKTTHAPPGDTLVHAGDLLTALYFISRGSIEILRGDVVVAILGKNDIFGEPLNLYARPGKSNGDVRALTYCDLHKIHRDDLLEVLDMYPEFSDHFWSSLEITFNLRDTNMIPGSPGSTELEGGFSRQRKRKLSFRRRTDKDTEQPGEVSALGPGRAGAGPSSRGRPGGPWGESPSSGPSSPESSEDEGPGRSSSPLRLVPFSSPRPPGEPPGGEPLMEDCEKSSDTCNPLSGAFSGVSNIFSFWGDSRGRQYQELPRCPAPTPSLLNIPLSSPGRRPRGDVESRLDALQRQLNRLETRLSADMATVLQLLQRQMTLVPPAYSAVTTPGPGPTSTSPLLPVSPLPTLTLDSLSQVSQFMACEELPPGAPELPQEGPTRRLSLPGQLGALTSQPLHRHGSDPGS

Row | Compound | pIC50
40 | Cc1cccc(N2CCN(CCNC(=O)c3cc(C(C)(C)C)n(C)c3C)CC2)c1C | 4.93
41 | CCCn1c(-c2ccccc2)cc(C(=O)N(C)CCCN2CCN(c3cccc(C)c3C)CC2)c1C | 6.15
42 | Cc1c(C(=O)NCCCN2CCN(c3cccc(Cl)c3Cl)CC2)cc(-c2cccnc2)n1C | 5.17
43 | CCCn1c(-c2ccccc2)cc(C(=O)NCCCN2CCN(c3cccc(Cl)c3Cl)CC2)c1C | 6.27
44 | Cc1[nH]c(-c2ccccc2)cc1C(=O)NCCCN1CCN(c2cccc(Cl)c2Cl)CC1 | 7.00
45 | Cc1c(C(=O)N(C)CCCN2CCN(c3cccc(Cl)c3Cl)CC2)cc(-c2ccccc2)n1C | 6.30
46 | CCCn1c(-c2ccccn2)cc(C(=O)NCCCN2CCN(c3cccc(Cl)c3Cl)CC2)c1C | 6.00

Each compound was assayed against T1, 5-hydroxytryptamine receptor 2C (Homo sapiens, UniProt P28335) (assay: Displacement of [3H]mesulergine from human recombinant 5HT2C expressed in CHOK1 cells).
T1 sequence (P28335 whole entry): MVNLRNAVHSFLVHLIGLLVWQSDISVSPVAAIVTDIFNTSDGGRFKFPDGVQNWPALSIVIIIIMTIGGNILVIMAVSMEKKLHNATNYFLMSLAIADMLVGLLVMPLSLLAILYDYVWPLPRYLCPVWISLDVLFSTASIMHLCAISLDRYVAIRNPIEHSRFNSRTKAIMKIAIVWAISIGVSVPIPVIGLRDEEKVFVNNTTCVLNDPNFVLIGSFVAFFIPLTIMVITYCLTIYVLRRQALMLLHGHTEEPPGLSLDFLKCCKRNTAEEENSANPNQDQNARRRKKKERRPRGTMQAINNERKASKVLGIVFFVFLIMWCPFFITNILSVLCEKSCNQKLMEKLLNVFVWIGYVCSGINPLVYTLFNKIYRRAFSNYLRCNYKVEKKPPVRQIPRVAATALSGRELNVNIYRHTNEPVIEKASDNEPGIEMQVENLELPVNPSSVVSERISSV
Format: cell-based, CHO-K1
Summary of the method: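 Frozen CHO-K1 membranes with human recombinant 5-HT2C were incubated with 1.3 nM [3H]mesulergine in 50 mM Tris-HCl pH 7.4 with 0.1% ascorbic acid and 4 mM CaCl2 for 60 min at 27 °C. Nonspecific binding was set with 100 mianserin. Stopped by rapid filtration on glass fibre presoaked in 0.5% PEI.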

Row | Compound | pIC50
47 | Cc1cccc(N2CCN(CCNC(=O)c3cc(C(C)(C)C)n(C)c3C)CC2)c1C | 5.65
48 | Cc1[nH]c(-c2ccccn2)cc1C(=O)NCCCN1CCN(c2cccc(Cl)c2Cl)CC1 | 6.66
49 | Cc1c(Cl)cccc1N1CCN(CCNC(=O)c2cc(-c3ccccc3)n(C)c2C)CC1 | 6.63
50 | Cc1c(C(=O)NCCN2CCN(c3cccc(Cl)c3Cl)CC2)c(C)n(C)c1-c1ccccc1 | 7.80
51 | CCCn1c(-c2ccccc2)cc(C(=O)N(C)CCCN2CCN(c3cccc(C)c3C)CC2)c1C | 7.92
52 | Cc1c(C(=O)NCCCN2CCN(c3ccccc3Br)CC2)cc(-c2ccccc2)n1C | 6.20
53 | CCn1c(-c2ccc(Cl)cc2)cc(C(=O)NCCCN2CCN(c3cccc(Cl)c3Cl)CC2)c1C | 7.66
54 | Cc1c(Cl)cccc1N1CCN(CCNC(=O)c2cc(C(C)(C)C)n(C)c2C)CC1 | 6.68
55 | CCCn1c(-c2ccccc2)cc(C(=O)NCCCN2CCN(c3ccc(Cl)c(Cl)c3)CC2)c1C | 6.49
56 | CCCn1c(-c2ccccc2)cc(C(=O)NCCCN2CCN(c3cccc4cccnc34)CC2)c1C | 6.38

Results, then the compound that gave them:

Row | pIC50 | Compound
57 | 5.28 | Cc1c(C(=O)NCCCN2CCN(c3ccncc3)CC2)cc(-c2ccccc2)n1C
58 | 7.68 | CCCn1c(-c2ccccc2)cc(C(=O)N(C)CCCN2CCN(c3cccc(Cl)c3Cl)CC2)c1C
59 | 6.21 | CCCn1c(-c2ccccc2)cc(C(=O)NCCCN2CCN(c3cccc(C(F)(F)F)c3)CC2)c1C
60 | 6.19 | Cc1ccc2cccc(N3CCN(CCCNC(=O)c4cc(-c5ccccc5)n(C)c4C)CC3)c2n1
61 | 6.20 | CCCn1c(-c2ccccc2)cc(C(=O)NCCCN2CCN(c3cccc(Br)c3)CC2)c1C
62 | 7.04 | Cc1c(C(=O)NCCCN2CCN(c3cccc(Cl)c3Cl)CC2)cc(-c2cccnc2)n1C
63 | 5.94 | Cc1cccc(N2CCN(CCCNC(=O)c3cc(C(C)(C)C)n(C)c3C)CC2)c1C
64 | 6.34 | CCCn1c(-c2ccccc2)cc(C(=O)NCCCN2CCN(c3cccc(OC)c3)CC2)c1C
65 | 6.96 | Cc1c(C(=O)NCCN2CCN(c3cccc(Cl)c3Cl)CC2)cc(C(C)(C)C)n1C
66 | 6.63 | Cc1c(C(=O)NCCCN2CCN(c3cccc4cccnc34)CC2)cc(-c2ccccc2)n1C
67 | 7.46 | Cc1c(C(=O)N(C)CCCN2CCN(c3cccc(Cl)c3Cl)CC2)cc(-c2ccccc2)n1C
68 | 6.00 | CCCn1c(-c2ccccc2)cc(C(=O)NCCCN2CCN(c3cc(F)ccc3F)CC2)c1C
